These results are taken from ChEMBL document CHEMBL1123247, “Nucleoside conjugates. 7. Synthesis and antitumor activity of 1-beta-D-arabinofuranosylcytosine conjugates of ether lipids” (J Med Chem, 1986).

In general, T/C refers to the ratio of treated to control. As a reminder, the IC50 is the concentration needed to halve the response being measured. High values mean weaker potency, low ones greater potency.

Assay [1] deals with L1210. The assay can be described thus: Antitumor activity was determined against the ip implanted L1210 leukemia in mice by 45-day survivors in mice at 300 mg/kg (treatment of 1qd schedule) dosage. The assay is classed as functional, Mus musculus. The conditions noted are these: route intraperitoneal. In a few lines:
(§1)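 DBA/2J mice in groups of 6 (wt 23-28 g) were inoculated ip with 1×10^6 L1210 cells on day 0. Dosing was ip from 24 h, in 0.9% NaCl with 0.5% Tween-80 (conjugates sonicated), across a range of doses. Mice were observed daily until death or 45 days. Median T/C was computed from survivors per NCI protocols, and ILS = (T/C − 1)×100.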

Assay [2] deals with L1210. The assay can be described thus: Antitumor activity against ic implanted L1210 lymphoid leukemia in mice expressed as active dose range (1,5,9qd treatment schedule) required to produce increase in life span by >25% was determined; Range 67-133. The assay is classed as functional, Mus musculus. In a few lines: (§2)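 DBA/2J mice, groups of 6 (26-32 g), got 1 × 10^5 L1210 cells ic on day 0. Dosing was ip starting 24 h later, as a sonicated solution or suspension in 0.9% NaCl with 0.5% Tween-80, over a wide dose range. Mice were followed daily until death. Median survival T/C was taken from survivors per NCI protocols, and ILS = (T/C − 1) × 100. Active range means doses giving ILS ≥25%; optimal dose means greatest ILS.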

Assay [3] relates to L1210. The experiment in a line: Antitumor activity was determined against the ic implanted L1210 lymphoid leukemia in mice by range in survival days at 133 mg/kg (1,5,9qd treatment schedule) dosage; Range is 15-22. The assay is classed as functional, Mus musculus.
Assay [4] has as its system L1210. The assay can be described thus: Antitumor activity against ic implanted L1210 lymphoid leukemia in mice expressed as active dose range (1-5qd treatment schedule) required to produce increase in life span by >25% was determined; Range is 40-80. Type of assay: functional, Mus musculus. In a few lines: as §2
For assay [5], the system named is L1210. The assay can be described thus: Antitumor activity was determined against the ic implanted L1210 lymphoid leukemia in mice by range in survival days at 80 mg/kg (1-5qd treatment schedule) dosage; Range is 11-24. The assay is classed as functional, Mus musculus.
In assay [6] the test system is P388. The experiment in a line: Antitumor activity was determined against the ip implanted P388 leukemia in mice by percent median survival rate (treated/control) at 60 mg/kg (1-5qd treatment schedule) dosage; >45.0/11.0. Type of assay: functional, Mus musculus. The settings on record: route intraperitoneal.
The subject of assay [7] is L1210. The assay can be described thus: Antitumor activity was determined against the ip implanted L1210 leukemia in mice by percent median survival rate (treated/control) at 40 mg/kg (treatment of 1-5qd schedule) dosage; 30.0/8.0. The assay is classed as functional, Mus musculus. The conditions noted are these: route intraperitoneal. The procedure, abridged: (§3)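 DBA/2J mice, 23-28 g, in groups of 6, were inoculated ip with 1×10^6 L1210 cells on day 0. Dosing was ip starting 24 h later on the stated daily schedules. Conjugates were given as sonicated solutions and reference prodrugs as suspensions in 0.9% NaCl with 0.5% Tween-80. Mice were observed daily until death or 45 days. Median survival T/C was calculated from survivors per NCI protocols.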

In assay [8] the test system is P388. The experiment in a line: Antitumor activity was determined against the ip implanted P388 leukemia in mice by 45-day survivors in mice at 300 mg/kg (treatment of 1qd schedule) dosage. The conditions noted are these: route intraperitoneal.
Assay [9] deals with L1210. The experiment in a line: Antitumor activity against ip implanted L1210 leukemia in mice expressed as active dose range (1-5qd treatment schedule) required to produce increase in life span by >25% was determined; Range is 40-80. Type of assay: functional, Mus musculus. The procedure, abridged: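 DBA/2J mice, groups of 6 (23-28 g), were inoculated ip with 1 × 10^6 L1210 cells on day 0. Dosing was ip from 24 h, in 0.9% NaCl with 0.5% Tween-80 (sonicated solution or suspension). Mice were observed daily until death or day 45. Median survival T/C followed NCI protocols, and ILS = (T/C − 1) × 100. Active range means doses giving ILS ≥25%; optimal dose means greatest ILS.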

Assay [10] has as its system L1210. The assay can be described thus: Antitumor activity was determined against the ip implanted L1210 leukemia in mice by 45-day survivors in mice at 80 mg/kg (treatment of 1-5qd schedule) dosage. The assay is classed as functional, Mus musculus. The settings on record: route intraperitoneal. The procedure, abridged:
as §1

The test system of assay [11] is L1210. The assay can be described thus: Antitumor activity was determined against the ic implanted L1210 lymphoid leukemia in mice by median survival time at 100 mg/kg (treatment of 1-5qd schedule) dosage; 22.0/7.0.
The subject of assay [12] is P388. The assay can be described thus: Antitumor activity was determined against the ip implanted P388 leukemia in mice by change in […] at 60 mg/kg (treatment of 1-5qd schedule) dosage. Type of assay: functional, Mus musculus. The conditions noted are these: route intraperitoneal. The procedure, abridged: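 P388 leukemia, 1×10^6 cells implanted ip on day 0 into DBA/2J mice, groups of 6 (wt 23-33 g). Dosing ip started 24 h post-inoculation, vehicle 0.9% NaCl containing 0.5% Tween-80. Animals were observed daily until death or 45 days. Outputs were weight change, median survival T/C from survivors per NCI protocols, and %ILS = (T/C − 1) × 100.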

The subject of assay [13] is L1210. The assay can be described thus: Antitumor activity was determined against the ic implanted L1210 lymphoid leukemia in mice by percent increase in life span at 100 mg/kg (treatment of 1-5qd schedule) dosage. The assay is classed as functional, Mus musculus. In a few lines:
as §2

In assay [14] the test system is P388. The assay can be described thus: Antitumor activity was determined against the ip implanted P388 leukemia in mice by percent median survival rate (treated/control) at 60 mg/kg (1-5qd treatment schedule) dosage; 23.0/11.0. The assay is classed as functional, Mus musculus. The conditions noted are these: route intraperitoneal.
Assay [15] deals with P388. The assay can be described thus: Antitumor activity was determined against the ip implanted P388 leukemia in mice by percent increase in life span at 67 mg/kg (treatment of 1,5,9qd schedule) dosage. The assay is classed as functional, Mus musculus. The conditions noted are these: route intraperitoneal.
Assay [16] has as its system L1210. The experiment in a line: Antitumor activity was determined against the ip implanted L1210 leukemia in mice by range in survival days at 100 mg/kg (treatment of 1-5qd schedule) dosage; 18-32. The assay is classed as functional, Mus musculus. The settings on record: route intraperitoneal. The procedure, abridged: as §3
Assay [17] relates to P388. The assay can be described thus: Antitumor activity was determined against the ip implanted P388 leukemia in mice by percent increase in life span at 200 mg/kg (treatment of 1-5qd schedule) dosage. The assay is classed as functional, Mus musculus. The settings on record: route intraperitoneal. The procedure, abridged: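 DBA/2J mice, 23-33 g, in groups of 6, were inoculated ip with 1×10^6 P388 cells on day 0. Dosing was ip from 24 h on the stated schedules, in 0.9% NaCl with 0.5% Tween-80 (sonicated solution or suspension). Survival was followed daily until death or 45 days. Median T/C was calculated from survivors per NCI protocols, with ILS = (T/C − 1) × 100.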

The test system of assay [18] is L1210. The assay can be described thus: Antitumor activity was determined against the ip implanted L1210 leukemia in mice by 45-day survivors in mice at 200 mg/kg (treatment of 1-5qd schedule) dosage. The settings on record: route intraperitoneal. The assay is classed as functional, Mus musculus. The procedure, abridged:
as §1

The test system of assay [19] is P388. The experiment in a line: Antitumor activity was determined against the ip implanted P388 leukemia in mice by percent median survival rate (treated/control) at 200 mg/kg (treatment of 1-5qd schedule) dosage; 23.0/11.0. The settings on record: route intraperitoneal. Type of assay: functional, Mus musculus.
The test system of assay [20] is L1210. The assay can be described thus: Antitumor activity was determined against the ip implanted L1210 leukemia in mice by percent median survival rate (treated/control) at 400 mg/kg (treatment of 1qd schedule) dosage; 9.5/8.0. The assay is classed as functional, Mus musculus. The conditions noted are these: route intraperitoneal. In a few lines:
as §3

The subject of assay [21] is L1210. The experiment in a line: Antitumor activity was determined against the ip implanted L1210 leukemia in mice by range in survival days at 400 mg/kg (treatment of 1qd schedule) dosage; Range is 9-11. The assay is classed as functional, Mus musculus. The settings on record: route intraperitoneal. The procedure, abridged: as §3
The subject of a further assay is Glioblastoma cell line. The experiment in a line: Compound was tested for the inhibition of glioblastoma. Type of assay: functional, cell-based. The conditions noted are these: Homo sapiens. In a few lines:
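Human leukemia and solid tumor cells in culture were exposed to compound for 48 h. Viability was scored by trypan blue dye exclusion. IC50 (50% inhibition) was estimated from response curves of three separate experiments.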

With `CCCCCCCCCCCCCCCC(=O)OC[C@H](COP(=O)(O)OP(=O)(O)OC[C@H]1O[C@@H](n2ccc(N)nc2=O)[C@@H](O)[C@@H]1O)OC(=O)CCCCCCCCCCCCCCC`, the Survivors in the assay with L1210 [1] amounted to 1. Moreover, the Active dose range in the assay on L1210 [2] worked out at 67 mg/kg/day; in the assay with L1210 [4], 40 mg/kg/day. Moreover, the values for the Range in the assay with L1210 [3] and with L1210 [5] were 15 and 11, respectively. The compound also displayed a T/C in the assay on P388 [6] of over 45%. This compound also displayed a median survival time in the assay with L1210 [7] of 30 days.

Take `CCCCCCCCCCCCCCCCOCC(COP(=O)(O)OP(=O)(O)OC[C@H]1O[C@@H](n2ccc(N)nc2=O)[C@@H](O)[C@@H]1O)OC(=O)CCCCCCCCCCCCCCC` (mixture of isomers): the results for the Survivors with P388 [8] and with L1210 [10] were 6 and 0, respectively. The compound also came in with an Active dose range in the assay with L1210 [9] of 40 mg/kg/day. Besides, the median survival time in the assay with L1210 [11] was 22 days. In the assay on P388 [12], this compound displayed a Weight change of -3.3 g mouse-1. In the assay with L1210 [13], this compound registered an ILS of 214.

With `CCCCCCCCCCCCCCCCCCOCC(COP(=O)(O)OP(=O)(O)OC[C@H]1O[C@@H](n2ccc(N)nc2=O)[C@@H](O)[C@@H]1O)OC(=O)CCCCCCCCCCCCCCC` (mixture of isomers), in the assay with P388 [14], the T/C turned out to be 23%. The ILS in the assay on P388 [15] came to 132. Moreover, the Range with L1210 [16] was determined as 18.

In the assay on P388 [17], `Nc1ccn([C@@H]2O[C@H](CO)[C@@H](O)[C@@H]2O)c(=O)n1` [CYTARABINE] displayed an ILS of 109. In the assay on L1210 [18], the Survivors is 0. Moreover, the values for the T/C in the assay with P388 [19] and in the assay on L1210 [20] were 23% and 9.5%, respectively. This compound also came in with a Range with L1210 [21] of 9. In the assay with Glioblastoma cell line, this compound displayed a half-maximal inhibitory concentration (IC50) of over 100 µM.
